KCNQ1 inh – blocks the human KCNQ1 potassium channel | P51787 | CHO-K1 KCNQ1, FluxOR thallium flux fluorescence; hits give high values | B-score at 10 µM | 1.3% of 310,000 active | AID 2642;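 active = compounds whose thallium flux B-score, printed positive for inhibition, exceeds three library SD while starting fluorescence stays within three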;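 note: channel opened by potassium depolarization with thallium stimulus after 20 min compound exposure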
KCNQ1 act – potentiates or activates the human KCNQ1 potassium channel | P51787 | B-score at 10 µM | 0.35% of 310,000 active | CHO-K1 KCNQ1, thallium flux FluxOR fluorescence; hits give high values;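 active = fluorescence ratio B-score, a plate-corrected score, at least three library SD, with initial intensity B-score within 5 SD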
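Assay system: CHO-K1 cells stably expressing KCNQ1. Medium: assay buffer for compound exposure, DMSO matched across wells. Timing: 37 °C overnight plating, 90-min dark dye load, 20-min compound pretreatment. Signal: kinetic FluxOR fluorescence, 10 s baseline plus 110 s post-stimulus.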
KCNK9 block – inhibitors of human KCNK9 two-pore domain potassium channel; Q9NPC2; HEK293 KCNK9, FluxOR thallium flux fluorescence; hits give low values; B-score at 10 µM; 1.2% of 310,000 active; AID 488922;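 active = ratio B-score over 3 SD below the library mean, with starting fluorescence within 5 SD of its mean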;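 note: negative B-score means less thallium flux so channel inhibition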
KCNK3 block – human KCNK3 channel inhibition, primary screen; O14649; CHO-KCNK3 thallium flux, FluxOR fluorescence; hits give low values; B-score at 10 µM; 0.84% of 340,000 active; AID 602410;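 active = B-score under library mean minus 4 SD, starting fluorescence ratio at most library mean plus 5 SD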;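 note: more negative B-score means stronger inhibition of thallium flux through KCNK3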
hERG rescue – hERG (human) protection from proarrhythmic block. Q12809. AID 1511. activation (rescue from dofetilide block), less the hit threshold, % at 10 µM. 0.51% of 310,000 active. CHO-hERG, FluxOR thallium flux, dofetilide IC70 present;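 active = activation above the mean of controls blocked by dofetilide plus 5 SD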;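 note: thallium influx through hERG after potassium depolarization seen as dye fluorescence rise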
An asterisk follows results filed as active; i = inactive; nt = no result given. Most compounds without a hit are left out; they make up all but 3.1% or so of the library.

SMILES | KCNQ1 inh | KCNQ1 act | KCNK9 block | KCNK3 block | hERG rescue
CCc1ccc(C(C)NC(=S)NC2CCCCC2)cc1 (stereo unspecified) | i | i | i | i | -3
O=C(NC(=S)Nc1ccccc1)c1cccs1 | i | 11* | i | i | 10*
CCCn1nc(C(=O)Nc2cccc(S(=O)(=O)N(C)c3ccccc3)c2)c2ccccc2c1=O | nt | nt | nt | -9.2* | nt
COc1ccc(C2c3cc(OC)c(OC)cc3CCN2C(=O)c2cccc([N+](=O)[O-])c2)cc1OC (stereo unspecified) | i | i | i | i | -4
CC1(C)CC(NC(=O)c2ccc(Cl)c(Cl)c2)CC(C)(C)N1 | i | i | i | i | -2
COc1ccc(/C=N/NS(=O)(=O)c2ccc(C)cc2)cc1OC(=O)c1ccc(C)cc1 | 6* | i | i | i | -6
CC(c1ccncc1)C(C)c1ccncc1 (stereo unspecified) | i | i | i | i | -3
CCCCN(CCCC)C1=Nc2ccccc2N/C1=C(/C#N)C(=O)OCC | 7* | i | i | i | -7
CCN1C[C@@H]2[C@@H]3C(=O)N(Cc4ccccc4)C(=O)[C@@H]3[C@](Cc3ccccc3)(C1=O)N2C(=O)c1ccc(C)cc1 | nt | nt | nt | i | nt
CS(=O)(=O)c1sc(C#N)c2c1C(=O)CC(c1ccccc1)C2 (stereo unspecified) | i | 27* | i | i | -10
O=C(c1ccc(N2CCCCCC2)c([N+](=O)[O-])c1)N1CCc2ccccc21 | i | i | -7.4* | nt | -9
O=C(c1ccco1)N1CCN(S(=O)(=O)c2ccc(C3CCCCC3)cc2)CC1 | i | i | i | i | 8.2*
CC(=O)/C(N=Nc1cccc(C(F)(F)F)c1)=C(\C)O | i | i | i | i | -4
NC(=S)N=Nc1c(O)n(Cc2ccc(Br)cc2)c2ccccc12 | i | i | i | i | 15*
CCOc1ccc(OCC(=O)N(CCC2=CCCCC2)c2c(N)n(Cc3ccccc3)c(=O)[nH]c2=O)cc1 | i | i | i | i | -15
O=C(NC(=S)NC1CCCc2ccccc21)c1ccc(F)cc1 (stereo unspecified) | i | 9* | i | i | -8
COc1cccc(NC(=O)c2cncs2)c1 | i | 14* | i | i | 5.0*
CCN1CCN(Cc2c(O)ccc3c2O/C(=C\C=C\c2ccccc2OC)C3=O)CC1 | 6* | i | i | i | -31
O=C(O)c1ccc(Cl)cc1Nc1nc2cc(Cl)ccc2o1 | i | i | i | i | 5.6*
Cc1cc(NC(=O)C(C)Sc2nnc(NCc3ccco3)s2)no1 (stereo unspecified) | nt | nt | nt | i | nt
Cc1ccc(/C=N/NC(=O)CC2N=C(Cc3ccccc3)NNC2=O)cc1 (stereo unspecified) | i | i | i | i | 5.2*
C[C@H]1CN[C@H](CCO)/C1=C\c1ccccc1 | nt | nt | nt | i | nt
Cc1ccc2nc3c(cc(C(=O)NCc4ccco4)c(=N)n3C3CCCC3)c(=O)n2c1 | 8* | i | i | i | -26
COc1cccc(OCC(=O)Nc2ccncc2)c1 | i | i | i | i | -6
COc1ccc([N+](=O)[O-])cc1NC(=O)C(C)Sc1ccccc1 (stereo unspecified) | i | i | i | i | -6
SMILES | KCNQ1 inh | KCNQ1 act | KCNK9 block | KCNK3 block | hERG rescue
CC1CCC(C(C)C)C(OC(=O)CSc2nccc(=O)[nH]2)C1 (stereo unspecified) | i | i | i | i | -12
Oc1ccc(C=NNC(=S)Nc2cccnc2)nc1 | nt | nt | nt | i | nt
Cc1nn2c(=O)cc(COC(=O)c3c(F)cccc3Cl)nc2s1 | nt | nt | nt | i | nt
COCCN(C(=O)CSc1nnc(-c2ccccc2F)n1N)c1c(N)n(Cc2ccccc2)c(=O)[nH]c1=O | i | i | i | i | -7
Cc1cccc(NC(=O)c2cccc(NC(=O)Cc3cccs3)c2)c1 | i | i | -6.9* | i | -9
CC(C)c1nc(SCC(=O)Nc2ccc([N+](=O)[O-])cc2Br)n[nH]1 | i | i | i | i | 8.6*
O=C(c1c(F)cccc1F)N(Cc1cccs1)C1CCCC1 | i | i | i | i | -8
COc1cccc(NC(=O)NCC2CCN(Cc3ccc(F)cc3)CC2)c1 | i | 8* | i | i | -6
COc1ccc(C(=O)N=c2sc3c(C)ccc(OC)c3n2C)cc1 | i | i | -7* | i | -10
CCOc1ccc(C(=O)NCC(=O)NCCSc2ccc(Br)cc2)cc1OCC | nt | nt | nt | -9.8* | nt
CC(=O)N(C(C)=O)N1C(=O)/C(=C/c2ccc(Cl)cc2)SC1=S | i | i | i | i | -5
Cc1ccc(NC(=O)C(Cc2ccccc2)n2cccc2)cc1 (stereo unspecified) | i | i | i | i | -10
CCN(CC)C(=O)Cn1cc(C(=O)C(=O)Nc2ccc3c(c2)OCCO3)c2ccccc21 | i | i | i | i | -6
Cc1ccc(-c2cc(-c3ccccc3)nc(N/N=C/c3cccnc3)n2)cc1 | i | i | i | i | -14
CCOc1cc(/C=C2\SC(=N)N(c3nonc3N)C2=O)ccc1OCCN1CCOCC1 | i | i | i | i | -7
CCCCC(=O)Nc1ccc(NCc2ccc(C)s2)cc1 | i | i | i | i | 8.6*
CCOC(=O)c1c(-c2ccccc2)nnn1-c1nc(OCC)nc(N2CCCCC2)n1 | i | i | i | -14* | -23
Cc1ccc(-c2csc(NC(=O)Cc3ccc(F)cc3)n2)o1 | i | 14* | i | i | -14
Cc1c(C(=O)Nc2ccc3c(c2)OCCO3)sc2ncnc(N3CCCCC3C)c12 (stereo unspecified) | i | i | i | i | -16
Cc1cccc(OCc2nnc(SCC(=O)N3c4ccccc4CCc4ccccc43)o2)c1 | i | i | i | i | -15
O=C(Nc1ccc(Cl)cc1)Nc1nnc(SCc2ccccc2)s1 | 6* | i | i | i | -10
CC/C(=N\NS(=O)(=O)c1ccc(C)cc1)c1ccco1 | i | i | i | i | -6
CC(C)(C)c1ccc(-c2cc(C(=O)NNC(=O)Nc3ccccc3)c3ccccc3n2)cc1 | i | i | i | -10* | -6
O=C1CCc2cc(S(=O)(=O)Nc3cccc(F)c3)cc3c2N1CC3 | i | i | i | i | -7
COCCNC(=O)c1ccccc1NC(=O)c1ccc(Cl)c(S(=O)(=O)Nc2ccc(C)cc2C)c1 | i | i | i | i | -8
